Experimental data taken from PubChem BioAssay.
Calls of active or inactive are those of the source.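 The calls were made as follows, unless noted: active = visually confirmed hit in the image check and inhibition above 20%; inconclusive = visually confirmed hit but inhibition not above 20%; inactive = no visual hit in the image check.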

Experiments:
[1] = inhibitors of TNFa-induced NFkB p65 translocation, primary screen, imaging, HUVEC, MLSMR starter and 10KST1 sets (AID 438;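 active = inhibition above 20% together with a positive visual image hit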;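 also: compound added about 3h40 before a 20 min TNFalpha stimulation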;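 as to inhibition: signal is the nuclear over cytoplasmic p65 intensity ratio per well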); details: HUVEC TNFa-induced p65 nuclear translocation; cell count: measured here: nuclei count (cytotoxicity indicator), at 2.08 µM; inhibition: at 2 µM, stronger effect = higher value, 0% TNFa-plus-vehicle, 100% no-TNFa wells
[2] = inhibitors of mutant huntingtin aggregation, primary screen, imaging, exon1htt(103Q)mCFP cells, high-content imaging (AID 483;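 active = visual image review flags a hit and inhibition of aggregation exceeds 20%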;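 also: compound exposure lasted 3 days before fixation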;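 as to nuclei count: percent of the per-plate median nuclei count of sample wells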); details: exon1htt(103Q)mCFP cell line, aggregate imaging, at 2 µM; inhibition of aggregation: stronger effect = higher value; nuclei count: measured here: cell count, toxicity
[3] = inhibitors of E-selectin induction by TNFa, primary screen, imaging, HUVEC, immunofluorescence, MLSMR starter and 10KST1 sets (AID 487); details: HUVEC TNFalpha-induced E-selectin immunofluorescence imaging, at 2 µM; inhibition: stronger effect = higher value; nuclei count: measured here: cell number, toxicity;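 as to inhibition: signal is fraction of cell area covered by stained E-selectin grains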;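 as to nuclei count: 100% = median nuclei count of all wells on the same plate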
[4] = biological target: Voltage-gated potassium channel subunit beta-2 (Rattus norvegicus) (UniProt P62483); experiment: KvBeta enzyme negative modulators, primary screen, biochemical, NADPH fluorescence (AID 622;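 active = fluorescence slope higher than the sample average by over 3 SD, cut at about -0.22 in these data, passing the limit was not always enough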;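 also: slope of raw intensity against log time taken from 70 to 1610 s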); details: recombinant KvBeta, 4-cyanobenzaldehyde reduction, at 10 µM, stronger effect = higher value
Sequence of Voltage-gated potassium channel subunit beta-2 (Rattus norvegicus) (P62483 whole entry, looked up): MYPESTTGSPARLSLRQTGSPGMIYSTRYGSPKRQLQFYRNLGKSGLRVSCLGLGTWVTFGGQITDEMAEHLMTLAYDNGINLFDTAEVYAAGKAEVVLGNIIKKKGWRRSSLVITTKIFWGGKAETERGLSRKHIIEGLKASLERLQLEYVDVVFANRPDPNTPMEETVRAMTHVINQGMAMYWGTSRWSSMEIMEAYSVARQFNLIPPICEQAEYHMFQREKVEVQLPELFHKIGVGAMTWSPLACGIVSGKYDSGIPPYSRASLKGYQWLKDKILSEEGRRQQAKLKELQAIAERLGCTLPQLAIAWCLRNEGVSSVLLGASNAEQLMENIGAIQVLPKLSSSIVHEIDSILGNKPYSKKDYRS

[5] = biological target: Voltage-gated potassium channel subunit beta-2 (Rattus norvegicus) (UniProt P62483); experiment: KvBeta positive modulators, primary screen, biochemical, NADPH fluorescence (AID 623;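 active = NADPH fluorescence slope more negative than the mean of all samples by about 3 SD, 99.7% confidence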;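 also: fluorescence intensity change per second fitted from 20 to 320 s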); details: Recombinant KvBeta, NADPH fluorescence decrease slope, 10 min; at 10 µM; stronger effect = lower value
[6] = biological target: Alpha-2C adrenergic receptor (Homo sapiens) (UniProt P18825); experiment: modulators of alpha2C/GIRK thallium flux, primary screen, cell-based, HEK293 alpha2C/GIRK1/2 (AID 624;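 active = fluorescence slope after compound addition differing from the mean of all screened samples at 99.7% confidence, in either direction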;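 also: slope of fluorescence ratio to pre-addition baseline per second over 15 to 24 s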); details: thallium flux BTC fluorescence, at 10 µM, actives lie on both sides
Sequence of Alpha-2C adrenergic receptor (Homo sapiens) (P18825 whole entry, looked up): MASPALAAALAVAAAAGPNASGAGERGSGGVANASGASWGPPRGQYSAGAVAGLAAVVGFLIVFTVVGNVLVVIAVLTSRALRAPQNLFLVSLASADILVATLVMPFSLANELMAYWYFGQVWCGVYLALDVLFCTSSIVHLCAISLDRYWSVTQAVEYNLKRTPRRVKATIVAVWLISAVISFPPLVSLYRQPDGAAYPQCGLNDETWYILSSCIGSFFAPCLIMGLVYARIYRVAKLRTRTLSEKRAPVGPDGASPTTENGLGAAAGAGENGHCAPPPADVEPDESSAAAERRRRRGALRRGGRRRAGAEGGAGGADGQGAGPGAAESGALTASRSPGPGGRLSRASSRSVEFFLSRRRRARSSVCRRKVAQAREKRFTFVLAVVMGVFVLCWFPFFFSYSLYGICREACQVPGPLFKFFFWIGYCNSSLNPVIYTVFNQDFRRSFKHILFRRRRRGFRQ

[7] = inhibitors of larval lipid processing in zebrafish, primary screen, whole organism, PED6 fluorescence, gall bladder and intestine (AID 686;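 active = a full or partial loss of lipid-probe fluorescence in the fish gall bladder, intestine or both, judged by eye; inactive = no fluorescence loss, or compound toxic to the fish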;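 also: larvae 5 to 7 days old with five fish per well; signal comes from phospholipase A2 cleavage of quenched PED6 carried via bile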); details: Zebrafish larvae PED6 lipid processing, fluorescence scoring; screened at 20 µM (by protocol)
Summary of the method: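 Incubation: overnight exposure of larvae to compound plus PED6 / Test system: live zebrafish larvae aged 5-7 days, whole organism / Amount: 5 larvae per well / Read-out basis: visual per-well fluorescence inhibition score / Signal: visual fluorescence microscopy scoring of gall bladder, gut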

[8] = inhibitors of Sendai virus-induced IRF3 signaling, primary screen, TLR/RLR signaling modifier project, cell-based, Sendai virus stimulus, luciferase, 10K MLSCN set (AID 602276;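 active = inhibition at or above 50% at 10 µM; inactive = inhibition below 50%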;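 also: firefly luciferase from ISG56 promoter only with Renilla not read in this screen; 0% = Sendai virus plus DMSO and 100% = medium plus DMSO without virus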); details: HEK293 RL24 IRF3 luciferase reporter, at 10 µM, stronger effect = higher value
[9] = inhibitors of poly I:C-induced TLR3 signaling, primary screen, cell-based, poly I:C stimulus, luciferase, 10K MLSCN set (AID 602277;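 active = inhibition of the reporter signal at or above 50%; inactive = inhibition below 50%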); details: HEK293-TLR3 RL24 IRF3 luciferase reporter, at 10 µM, stronger effect = higher value

Structure (SMILES)	cell count [1]	inhibition [1]	inhibition of aggregation [2]	nuclei count [2] [%]	inhibition [3]	nuclei count [3] [%]	fluorescence slope [4]	NADPH fluorescence slope [5]	slope [6]	outcome [7]	inhibition [8]	inhibition [9]
COc1ccc(OC)c(Nc2nc(-c3cccs3)cs2)c1	333	1.5% (inactive)	-9.1% (inactive)	104	-35.5% (inactive)	110	-0.444 (inactive)	-6e-05 (inactive)	0.00343 (inactive)	active; weak signal in gallbladder and intestine	7.1% (inactive)	-5.46% (inactive)
COc1ccc(S(=O)(=O)Nc2ccccc2SC)cc1C	664	-7.1% (inactive)	12.2% (inactive)	102	-125% (inactive)	105	-0.346 (inactive)	1.3e-05 (inactive)	0.00618 (inactive)	inactive	12.4% (inactive)	22.4% (inactive)
CC(NC(=O)NC12CC3CC(CC(C3)C1)C2)C1CCCO1 (centres undefined)	356	2.9% (inactive)	0.8% (inactive)	80.4	1.7% (inactive)	87.1	-0.439 (inactive)	-2.2e-05 (inactive)	0.00592 (inactive)	inactive	15.3% (inactive)	8.29% (inactive)
COc1ccc(CC(=O)Nc2cc(Cl)ccc2O)cc1	605	-9.3% (inactive)	12% (inactive)	99.8	-72% (inactive)	108	-0.409 (inactive)	-1.5e-05 (inactive)	0.00576 (inactive)	inactive	-8.56% (inactive)	-1.02% (inactive)
O=C(CN1CCSCC1)N1CCc2[nH]c3ccc(Br)cc3c2C1	691	3.4% (inactive)	21.5% (inactive)	99.4	28.3% (inactive)	102	-0.384 (inactive)	-5.2e-05 (inactive)	0.00508 (inactive)	inactive	10.7% (inactive)	7.8% (inactive)
O=C(NCC1CCCO1)c1cc(-c2ccncc2)nc2ccc(S(=O)(=O)N3CCOCC3)cc12 (centres undefined)	878	2.1% (inactive)	-9.7% (inactive)	106	-91% (inactive)	129	-0.387 (inactive)	-9.2e-05 (inactive)	0.00498 (inactive)	inactive	10.6% (inactive)	10.8% (inactive)
CCOc1ccc(CCNc2nc3c(c(=O)n(C)c(=O)n3C)n2CC)cc1OCC	602	6.3% (inactive)	-0.6% (inactive)	89.6	-23.5% (inactive)	119	-0.305 (inactive)	3.7e-06 (inactive)	0.00587 (inactive)	inactive	18.8% (inactive)	9% (inactive)
Cc1cc(C(F)(F)F)c2c(C)nn(CCc3nn[nH]n3)c2n1	863	1.1% (inactive)	11.9% (inactive)	112	-20% (inactive)	117	-0.368 (inactive)	1.8e-05 (inactive)	0.00523 (inactive)	inactive	-11.3% (inactive)	-12.7% (inactive)
COc1ccc2cc(C#N)c(N3CCN(Cc4nnnn4CCC(C)C)CC3)nc2c1	363	7% (inactive)	20.7% (inactive)	85.8	-5.8% (inactive)	78.1	-0.379 (inactive)	-3.8e-05 (inactive)	0.00501 (inactive)	inactive	12.8% (inactive)	-2.3% (inactive)
CCOC(=O)c1oc2cc(OCC(N)=O)ccc2c(=O)c1-c1ccc(OC)c(OC)c1	411	8.1% (inactive)	-10.4% (inactive)	106	-114% (inactive)	102	-0.445 (inactive)	-0.000137 (inactive)	0.0045 (inactive)	inactive	19.4% (inactive)	22.5% (inactive)
CSc1c(CC(=O)NCCO)n(C)c2ccccc12	575	-14% (inactive)	8.4% (inactive)	88	-3.5% (inactive)	105	-0.338 (inactive)	1.3e-05 (inactive)	0.005 (inactive)	inactive	1.14% (inactive)	5.52% (inactive)
CCOC(=O)c1sc(NC(=O)CSc2ncn(-c3ccccc3)n2)nc1C	527	-6.5% (inactive)	14.5% (inactive)	102	-8% (inactive)	69.6	-0.363 (inactive)	2.2e-05 (inactive)	0.00535 (inactive)	inactive	13.7% (inactive)	13% (inactive)
COc1ccc(-c2nnc(SCc3nnc(-c4ccc(Cl)cc4)o3)n2-c2ccccc2)cc1	565	-13.6% (inactive)	12.1% (inactive)	106	17.2% (inactive)	138	-0.398 (inactive)	-6.2e-05 (inactive)	0.00535 (inactive)	inactive	-45% (inactive)	-62.8% (inactive)
CCOC(=O)CSc1nc2sc(C)c(C)c2c(=O)[nH]1	419	1.6% (inactive)	-20% (inactive)	104	-75.6% (inactive)	102	-0.38 (inactive)	-5e-06 (inactive)	0.00685 (inactive)	inactive	8.58% (inactive)	9.53% (inactive)
CCOC(=O)Nc1ccc2c(c1)N(C(=O)CCN1CCOCC1)c1ccccc1S2	313	-2.1% (inactive)	32.1% (inactive)	100	3% (inactive)	104	-0.37 (inactive)	-6.8e-05 (inactive)	0.00608 (inactive)	inactive	6.28% (inactive)	18.1% (inactive)
O=C(c1cnc2sccn2c1=O)N1CCc2ccccc2C1	438	-3% (inactive)	4.4% (inactive)	86.1	-376% (inactive)	102	-0.398 (inactive)	-5.3e-05 (inactive)	0.00452 (inactive)	inactive	-4.13% (inactive)	99% (active)
COc1ccccc1NC(=O)N(Cc1ccco1)Cc1cc2c(C)ccc(C)c2[nH]c1=O	722	-11.9% (inactive)	2.5% (inactive)	98.7	-13.2% (inactive)	100	-0.463 (inactive)	-4.7e-05 (inactive)	0.00639 (inactive)	inactive	12.5% (inactive)	5.06% (inactive)
Cc1cnc(NC(=O)CSc2nnc(-c3ccccc3)n2Cc2ccccc2)s1	682	-5.5% (inactive)	14.8% (inactive)	102	-19.9% (inactive)	105	-0.493 (inactive)	5.3e-05 (inactive)	0.00426 (inactive)	inactive	-3.73% (inactive)	-7.1% (inactive)
Cc1cc(N2C(=O)CC(N3CCN(c4ccc(C(=O)c5cccs5)cc4)CC3)C2=O)no1 (centres undefined)	654	10.8% (inactive)	-3% (inactive)	112	-31.2% (inactive)	93.1	-0.392 (inactive)	-4.4e-05 (inactive)	0.00594 (inactive)	inactive	-4.13% (inactive)	-9.36% (inactive)
Cc1cc(=O)n2[nH]c(-c3ccc(Cl)cc3)cc2n1	540	-2.9% (inactive)	0% (inactive)	87.6	46.6% (inactive)	69.3	-0.42 (inactive)	-3.9e-05 (inactive)	0.0052 (inactive)	inactive	-16.8% (inactive)	-40.2% (inactive)
CC(C)(C)n1ncc2c(=O)n(CC(=O)NCc3ccccc3)cnc21	615	2.4% (inactive)	0.5% (inactive)	82.4	-117% (inactive)	104	-0.296 (inactive)	-1.3e-05 (inactive)	0.00536 (inactive)	inactive	-28.3% (inactive)	69.7% (active)
COc1ccc(NC(=O)Cn2nnc(-c3ccccc3F)n2)cc1Cl	602	-9.3% (inactive)	-0.1% (inactive)	92.6	-59.1% (inactive)	107	-0.382 (inactive)	1.8e-05 (inactive)	0.00543 (inactive)	inactive	7.23% (inactive)	38.7% (inactive)
Cc1ccc2c(C(=O)CN3CCSCC3)c(C)[nH]c2c1	634	4.8% (inactive)	-7.9% (inactive)	106	2.2% (inactive)	104	-0.386 (inactive)	-8.2e-05 (inactive)	0.00551 (inactive)	inactive	-12.6% (inactive)	-12.9% (inactive)
O=C(CN1CCN(Cc2ccccc2)CC1)NCC1COc2ccccc2O1 (centres undefined)	531	-6.7% (inactive)	-7% (inactive)	95.7	-17.6% (inactive)	94.9	-0.356 (inactive)	-7.8e-05 (inactive)	0.00497 (inactive)	inactive	12.2% (inactive)	98.2% (active)
COC(=O)C1=C(C)Nc2ncnn2C1c1ccco1 (centres undefined)	303	-4.2% (inactive)	-6.6% (inactive)	100	5.2% (inactive)	93.9	-0.432 (inactive)	-6e-05 (inactive)	0.00405 (inactive)	inactive	15.5% (inactive)	16.5% (inactive)
Cc1occc1C(=O)Nc1ccc(S(=O)(=O)N2CCN(C)CC2)cc1	318	1% (inactive)	-23.8% (inactive)	95.5	-42.1% (inactive)	107	-0.44 (inactive)	-1.3e-05 (inactive)	0.00548 (inactive)	inactive	15.9% (inactive)	16.1% (inactive)
Cc1ccc2nc(/C(C#N)=N/O)[nH]c2c1	627	-1.7% (inactive)	-7.3% (inactive)	112	-34.1% (inactive)	119	-0.376 (inactive)	-8.1e-05 (inactive)	0.00426 (inactive)	inactive	6.84% (inactive)	6.68% (inactive)
